Laboratory results published in ChEMBL document CHEMBL1157826 (J Med Chem, 2010).
pIC50: −log10 of the molar value. Blank lines part the entries; values can stand above or below the compound they belong to. Activity calls are given as the source filed them. The rule behind the calls is not given here.

Columns and labels:
Liver microsomes = assay: (§1) Metabolic stability in rat liver microsomes at 4 uM after 40 mins by LC/MS/MS analysis; type: ADME, Microsome; conditions: microsomes, 40 min, 4 µM
Method in brief: (§2)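 Test compounds were incubated in rat liver microsomal preparations for 40 min, and the fraction of compound remaining or degraded was reported.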

[1] = Chemical stability at 10 mmol/L after 80 days at -20 degC by LC/MS/MS analysis; type: physicochemical; conditions: 1920 h, 10000 µM
[2] = Chemical stability at 10 mmol/L after 80 days at 21 degC by LC/MS/MS analysis; type: physicochemical; conditions: 1920 h, 10000 µM
[3] = Chemical stability at 10 mmol/L after 80 days at 37 degC by LC/MS/MS analysis; type: physicochemical; conditions: 1920 h, 10000 µM
[4] = Chemical stability at 10 mmol/L after 80 days at 42 degC by LC/MS/MS analysis; type: physicochemical; conditions: 1920 h, 10000 µM
Mus musculus [5] = assay: Reduction of Bcl-2 accumulation in human Bcl2 expressing B6 transgenic mouse assessed as reduction in spleen weight at 42 mg/kg, ip administered as single dose after 24 hrs; type: functional; conditions: route intraperitoneal; for inhibition in vivo at 42 mg/kg: Mus musculus, B6, Spleen, ip, 24 h
Method in brief: (§3)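 Age- and sex-matched B6 transgenic mice (human BCL-2 minigene fused to the IgH locus/enhancer, not yet lymphomatous; two per compound) received a single i.p. dose in 500 μL ethanol/Cremophor EL/saline 10:10:80. Controls received vehicle alone. Mice were killed with Avertin 24 h later and spleens weighed. Shrinkage was expressed as percent reduction versus controls.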

Mus musculus [6] = assay: Reduction of Bcl-2 accumulation in human Bcl2 expressing B6 transgenic mouse assessed as induction of spleen shrinkage at 42 mg/kg, ip administered as single dose after 24 hrs; type: functional; parameters: scale not given: the % may be the effect or the level left; conditions: route intraperitoneal; method in brief: as §3
[7] = Antitumor activity against Mcl-1 overexpressing human M2182 cells xenografted in BALB/c mouse assessed as inhibition of tumor growth at 3 mg/kg, ip administered 9 times every 2 days; type: functional; parameters: scale not given: the % may be the effect or the level left; conditions: route intraperitoneal
Method in brief: (§4)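 Dosing started at visible tumors of ~75 mm3 (~5–6 days): i.p. every 2 days, nine injections in all, in ethanol/Cremophor EL/saline 10:10:80 (500 μL). Vehicle controls were used, with at least five mice per group. Tumors were followed by luciferin (150 mg/kg i.p.) bioluminescence imaging and excised at study end.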

Mus musculus [8] = assay: Toxicity in BALB/c mouse xenografted with Mcl-1 overexpressing human M2182 cells at 1 to 5 mg/mg, ip administered 9 times every 2 days; type: organism-based; conditions: in vivo, 48 h
Method in brief: (§5)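 Athymic nude male mice bearing bilateral s.c. M2182-Luc tumors (~75 mm3) received i.p. doses every 2 days, nine injections in all, in ethanol/Cremophor EL/saline 10:10:80 (500 μL). At least five animals per group. Tolerability was judged by signs of toxicity over the course of treatment.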

[9] = as §1; type: ADME, Microsome; conditions: liver microsomes, read-out: Stability; method in brief: as §2
Mus musculus [10] = assay: Toxicity in BALB/c mouse xenografted with Mcl-1 overexpressing human M2182 cells at 10 to 25 mg/mg, ip administered 9 times every 2 days; type: organism-based; conditions: in vivo, 48 h; method in brief: as §5
MEF [11] = assay: Induction of apoptosis in Bak/Bax double knockout MEF at […] after 24 hrs by FITC-conjugated annexin V and propidium iodide staining-based FACS analysis; type: functional, cell-based; conditions: Mus musculus
Method in brief: (§6)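 Next day, compound was added at final 0, 2.5, 5.0, 7.5, 10 and 30 μM. The following day, floating and trypsinized adherent cells were pooled and stained with Annexin V-FITC/PI. Cells negative for both were scored viable by flow cytometry.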

M2182 [12] = assay: Antitumor activity against Mcl-1 overexpressing human M2182 cells xenografted in BALB/c mouse assessed as reduction of tumor size at 25 mg/kg, ip administered 9 times every 2 days; type: functional, organism-based; parameters: dose 25 mg/kg; method in brief: as §4
M2182 [13] = assay: Antitumor activity against Mcl-1 overexpressing human M2182 cells xenografted in BALB/c mouse assessed as reduction of tumor size at 10 mg/kg, ip administered 9 times every 2 days; type: functional, organism-based; parameters: dose 10 mg/kg; method in brief: as §4
M2182 [14] = assay: Antitumor activity against Mcl-1 overexpressing human M2182 cells xenografted in BALB/c mouse assessed as complete inhibition of tumor growth at 25 mg/kg, ip administered 9 times every 2 days; type: functional, organism-based; parameters: dose 25 mg/kg; method in brief: as §4
BP3 = assay: Induction of apoptosis in human BP3 cells after 1 to 2 days by FITC-conjugated annexin V and propidium iodide staining-based FACS analysis; type: functional, cell-based
MEF [15] = assay: Induction of apoptosis in MEF expressing wild type Bcl-2 protein at 30 uM after 24 hrs by FITC-conjugated annexin V and propidium iodide staining-based FACS analysis; type: functional, cell-based; conditions: Mus musculus; method in brief: as §6
MEF [16] = assay: Induction of apoptosis in Bak/Bax double knockout MEF at 30 uM after 24 hrs by FITC-conjugated annexin V and propidium iodide staining-based FACS analysis; type: functional; conditions: Mus musculus; method in brief: as §6
M2182 [17] = assay: Antitumor activity against Mcl-1 overexpressing human M2182 cells xenografted in BALB/c mouse assessed as reduction of tumor size at 1 to 5 mg/kg, ip administered 9 times every 2 days; type: functional, organism-based; method in brief: as §4
M2182 [18] = assay: Antitumor activity against Mcl-1 overexpressing human M2182 cells xenografted in BALB/c mouse assessed as complete inhibition of tumor growth at 5 mg/kg, ip administered 9 times every 2 days; type: functional, organism-based; parameters: dose 5 mg/kg; method in brief: as §4
Bcl-2-like protein 1 = Bcl-2-like protein 1 (Homo sapiens, UniProt Q07817); assay: Displacement of FITC-labeled Bak BH3 peptide from Bcl-XL after 30 mins by fluorescence polarization assay
Bcl-2-like protein 1, sequence (Q07817 whole entry): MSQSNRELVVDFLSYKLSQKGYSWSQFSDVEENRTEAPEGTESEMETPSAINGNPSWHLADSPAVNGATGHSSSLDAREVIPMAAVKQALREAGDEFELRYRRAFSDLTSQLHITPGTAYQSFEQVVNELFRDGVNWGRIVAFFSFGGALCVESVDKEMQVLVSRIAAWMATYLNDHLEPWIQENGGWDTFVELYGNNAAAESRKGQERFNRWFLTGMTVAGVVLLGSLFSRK

Stability (Liver microsomes): 41% | Stability [1]: Stable | Stability [2]: Stable | Stability [3]: Stable | Stability [4]: Stable
SMILES: Cc1cc2c(C(=O)NC[C@H](C)c3ccccc3)c(O)c(O)cc2c(O)c1-c1c(C)cc2c(C(=O)NC[C@H](C)c3ccccc3)c(O)c(O)cc2c1O (single isomer, unassigned; atropisomer) [listing 1 of 2 here]
inhibition in vivo at 42 mg/kg (Mus musculus [5]): > 30% | Activity (Mus musculus [6]; 42 mg/kg): 65% | Activity [7]: 40% | Activity (Mus musculus [8]): Non-toxic

remaining at 40 min, 4 µM [9]: 28%
SMILES: Cc1cc2c(C(=O)NC[C@H](C)c3ccccc3)c(O)c(O)cc2c(O)c1-c1c(C)cc2c(C(=O)NC[C@H](C)c3ccccc3)c(O)c(O)cc2c1O [1,1',6,6',7,7'-HEXAHYDROXY-3,3'-DIMETHYL-N5-((R)-2-PHENYLPROPYL)-N5'-((R)-2-PHENYLPROPYL)-2,2'-BINAPHTHYL-5,5'-DICARBOXAMIDE (ATROPISOMERIC MIX)]
inhibition (INH) (Mus musculus [5]; 42 mg/kg): <=20% | Activity (Mus musculus [6]; 42 mg/kg): <=40% | Activity (Mus musculus [10]): Non-toxic

SMILES: Cc1cc2c(C(=O)NCC(C)c3ccccc3)c(O)c(O)cc2c(O)c1-c1c(C)cc2c(C(=O)NCC(C)c3ccccc3)c(O)c(O)cc2c1O (racemic)
Activity (MEF [11]): Active | Activity (M2182 [12]): Active | Activity (M2182 [13]): inactive | Activity (M2182 [14]): Active | Activity (Mus musculus [10]): Non-toxic

SMILES: Cc1cc2c(C(=O)NC[C@@H](C)c3ccccc3)c(O)c(O)cc2c(O)c1-c1c(C)cc2c(C(=O)NC[C@@H](C)c3ccccc3)c(O)c(O)cc2c1O (single isomer, unassigned; atropisomer) [listing 1 of 2 here]
Activity (BP3): Dose-dependent effect

SMILES: Cc1cc2c(C(=O)NC[C@@H](C)c3ccccc3)c(O)c(O)cc2c(O)c1-c1c(C)cc2c(C(=O)NC[C@@H](C)c3ccccc3)c(O)c(O)cc2c1O
Activity (BP3): Dose-dependent effect | Activity (MEF [15]): Active | Activity (MEF [16]): Active

SMILES: Cc1cc2c(C(=O)NC[C@H](C)c3ccccc3)c(O)c(O)cc2c(O)c1-c1c(C)cc2c(C(=O)NC[C@H](C)c3ccccc3)c(O)c(O)cc2c1O (single isomer, unassigned; atropisomer) [listing 2 of 2 here]
Activity (BP3): Dose-dependent effect | Activity (MEF [15]): Active | Activity (M2182 [17]): Active | Activity (M2182 [18]): Active

SMILES: Cc1cc2c(C(C)C)c(O)c(O)c(C=O)c2c(O)c1-c1c(C)cc2c(C(C)C)c(O)c(O)c(C=O)c2c1O [GOSSYPOL]
pIC50 (Bcl-2-like protein 1): 6.27

SMILES: Cc1cc2c(C(=O)NC[C@H](C)c3ccccc3)c(O)c(O)cc2c(O)c1-c1c(C)cc2c(C(=O)NC[C@H](C)c3ccccc3)c(O)c(O)cc2c1O
Activity (BP3): Dose-dependent effect

remaining at 40 min, 4 µM [9]: 41%
SMILES: Cc1cc2c(C(=O)NC[C@@H](C)c3ccccc3)c(O)c(O)cc2c(O)c1-c1c(C)cc2c(C(=O)NC[C@@H](C)c3ccccc3)c(O)c(O)cc2c1O [(S)-1',6,6',7,7'-HEXAHYDROXY-3,3'-DIMETHYL-N5-((S)-2-PHENYLPROPYL)-N5'-((S)-2-PHENYLPROPYL)-2,2'-BINAPHTHYL-5,5'-DICARBOXAMIDE (ATROPISOMERIC MIX)]

Stability (Liver microsomes): 42% | Stability [1]: Stable | Stability [2]: Stable | Stability [3]: Stable | Stability [4]: Stable
SMILES: Cc1cc2c(C(=O)NC[C@@H](C)c3ccccc3)c(O)c(O)cc2c(O)c1-c1c(C)cc2c(C(=O)NC[C@@H](C)c3ccccc3)c(O)c(O)cc2c1O (single isomer, unassigned; atropisomer) [listing 2 of 2 here]
inhibition in vivo at 42 mg/kg (Mus musculus [5]): ≤ 20% | Activity (Mus musculus [6]): <=40%
